Measured values published in ChEMBL document CHEMBL3585281, “Antibacterial Labdane Diterpenoids from Vitex vestita” (2015).
Converted amounts (≈) assume the structure as drawn.

How the values were obtained:
Assay type in all cases: functional
[1] = system: Staphylococcus aureus; assay: Antibacterial activity against Staphylococcus aureus CRBIP 2121 after 18 hrs by agar dilution method; settings: CRBIP 2121, 18 h
In short: (§1)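 Agar-dilution MIC against Gram-positive strains. Compounds in DMSO, geometric dilutions giving final 100−0.75 mg/L in Mueller Hinton agar. Strains grown 18 h at 37 °C in trypticase soy broth, diluted in sterile water, spotted by Steers inoculator (about 1000 UFC/spot). Plates incubated 18 h at 37 °C; DMSO blank; ofloxacin positive control. MIC = lowest concentration with no visible growth.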

[2] = system: Enterococcus gallinarum; assay: Antibacterial activity against Enterococcus gallinarum N489 after 18 hrs by agar dilution method; settings: N489, 18 h; in short: as §1
[3] = system: Enterococcus durans; assay: Antibacterial activity against Enterococcus durans CIP 104999 after 18 hrs by agar dilution method; settings: CIP 104999, 18 h; in short: as §1
[4] = system: Bacillus spizizenii; assay: Antibacterial activity against Bacillus subtilis ATCC 6633 after 18 hrs by agar dilution method; settings: ATCC 6633, 18 h; in short: as §1
[5] = system: Listeria monocytogenes; assay: Antibacterial activity against Listeria monocytogenes N851 after 18 hrs by agar dilution method; settings: N851, 18 h; in short: as §1
[6] = system: Listeria monocytogenes; assay: Antibacterial activity against Listeria monocytogenes N836 after 18 hrs by agar dilution method; settings: N836, 18 h; in short: as §1
[7] = system: Enterococcus gallinarum; assay: Antibacterial activity against Enterococcus gallinarum N492 after 18 hrs by agar dilution method; settings: N492, 18 h; in short: as §1
[8] = system: Mammaliicoccus sciuri; assay: Antibacterial activity against Staphylococcus sciuri N993 after 18 hrs by agar dilution method; settings: N993, 18 h; in short: as §1
[9] = system: Enterococcus faecium; assay: Antibacterial activity against Enterococcus faecium N490 after 18 hrs by agar dilution method; settings: N490, 18 h; in short: as §1
[10] = system: HCT-116; assay: Cytotoxicity against human HCT116 cells assessed as growth inhibition at 10^-6 M after 72 hrs by MTS assay relative to control; settings: HCT-116, 72 h, read-out: GI
In short: (§2)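 Cells from ATCC; HCT-116 grown in RPMI 1640 and MRC5 in DMEM, each with 10% FCS and 1% glutamine, 37 °C, 5% CO2. Seeded at 2.5 × 10^3 cells/well, cultured 24 h, then exposed to compounds at 1 and 10 μM final for 72 h. MTS read-out, absorbance 490 nm; percent index from treated/control OD490 × 100, three experiments.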

[11] = system: Enterococcus casseliflavus; assay: Antibacterial activity against Enterococcus casseliflavus CIP 103018 after 18 hrs by agar dilution method; settings: CIP 103018, 18 h; in short: as §1
[12] = system: Staphylococcus aureus; assay: Antibacterial activity against Staphylococcus aureus CIP 7625 after 18 hrs by agar dilution method; settings: CIP 7625, 18 h; in short: as §1
[13] = system: HCT-116; assay: Cytotoxicity against human HCT116 cells assessed as growth inhibition at 10^-5 M after 72 hrs by MTS assay relative to control; settings: HCT-116, 72 h, read-out: GI; in short: as §2
[14] = system: Enterococcus faecium; assay: Antibacterial activity against Enterococcus faecium N823 after 18 hrs by agar dilution method; settings: N823, 18 h; in short: as §1
[15] = system: Staphylococcus intermedius; assay: Antibacterial activity against Staphylococcus intermedius N987 after 18 hrs by agar dilution method; settings: N987, 18 h; in short: as §1
[16] = system: Corynebacterium striatum; assay: Antibacterial activity against Corynebacterium striatum N840 after 18 hrs by agar dilution method; settings: N840, 18 h; in short: as §1
[17] = system: Staphylococcus saprophyticus; assay: Antibacterial activity against Staphylococcus saprophyticus CIP 76125 after 18 hrs by agar dilution method; settings: CIP 76125, 18 h; in short: as §1
[18] = system: Listeria monocytogenes; assay: Antibacterial activity against Listeria monocytogenes CIP 103575 after 18 hrs by agar dilution method; settings: CIP 103575, 18 h; in short: as §1
[19] = system: Enterococcus faecalis; assay: Antibacterial activity against Enterococcus faecalis N491 after 18 hrs by agar dilution method; settings: N491, 18 h; in short: as §1
[20] = system: Enterococcus faecalis; assay: Antibacterial activity against Enterococcus faecalis CIP 104676 after 18 hrs by agar dilution method; settings: CIP 104676, 18 h; in short: as §1
[21] = system: Staphylococcus aureus; assay: Antibacterial activity against Staphylococcus aureus CIP 483 after 18 hrs by agar dilution method; settings: CIP 483, 18 h; in short: as §1
[22] = system: MRC5; assay: Cytotoxicity against human MRC5 cells assessed as growth inhibition at 10^-6 M after 72 hrs by MTS assay relative to control; settings: MRC5, 72 h, read-out: GI; in short: as §2
[23] = system: Enterococcus faecium; assay: Antibacterial activity against Enterococcus faecium N507 after 18 hrs by agar dilution method; settings: N507, 18 h; in short: as §1
[24] = system: Staphylococcus aureus; assay: Antibacterial activity against Staphylococcus aureus CIP 53154 after 18 hrs by agar dilution method; settings: CIP 53154, 18 h; in short: as §1
[25] = system: Bacillus cereus; assay: Antibacterial activity against Bacillus cereus CIP 6624 after 18 hrs by agar dilution method; settings: CIP 6624, 18 h; in short: as §1
[26] = system: Staphylococcus aureus; assay: Antibacterial activity against Staphylococcus aureus CIP 53156 after 18 hrs by agar dilution method; settings: CIP 53156, 18 h; in short: as §1
[27] = system: Enterococcus gallinarum; assay: Antibacterial activity against Enterococcus gallinarum CIP 105985 after 18 hrs by agar dilution method; settings: CIP 105985, 18 h; in short: as §1
[28] = system: Staphylococcus saprophyticus; assay: Antibacterial activity against Staphylococcus saprophyticus E260 after 18 hrs by agar dilution method; settings: E260, 18 h; in short: as §1
[29] = system: Enterococcus faecalis; assay: Antibacterial activity against Enterococcus faecalis N520 after 18 hrs by agar dilution method; settings: N520, 18 h; in short: as §1
[30] = system: Streptococcus agalactiae; assay: Antibacterial activity against Streptococcus agalactiae CIP 103227 after 18 hrs by agar dilution method; settings: ATCC 13813, 18 h; in short: as §1
[31] = system: Enterococcus faecium; assay: Antibacterial activity against Enterococcus faecium N733 after 18 hrs by agar dilution method; settings: N733, 18 h; in short: as §1
[32] = system: Bacillus cereus; assay: Antibacterial activity against Bacillus cereus N190 after 18 hrs by agar dilution method; settings: N190, 18 h; in short: as §1
[33] = system: Staphylococcus lugdunensis; assay: Antibacterial activity against Staphylococcus lugdunensis ATCC 43809 after 18 hrs by agar dilution method; settings: ATCC 43809, 18 h; in short: as §1
[34] = system: MRC5; assay: Cytotoxicity against human MRC5 cells assessed as growth inhibition at 10^-5 M after 72 hrs by MTS assay relative to control; settings: MRC5, 72 h, read-out: GI; in short: as §2
[35] = system: Staphylococcus haemolyticus; assay: Antibacterial activity against Staphylococcus haemolyticus CIP 8156 after 18 hrs by agar dilution method; settings: CIP 8156, 18 h; in short: as §1
[36] = system: Enterococcus hirae; assay: Antibacterial activity against Enterococcus hirae CIP 5855 after 18 hrs by agar dilution method; settings: CIP 5855, 18 h; in short: as §1
[37] = system: Bacillus cereus; assay: Antibacterial activity against Bacillus cereus N349 after 18 hrs by agar dilution method; settings: N349, 18 h; in short: as §1
[38] = system: Staphylococcus aureus; assay: Antibacterial activity against Staphylococcus aureus ATCC 25923 after 18 hrs by agar dilution method; settings: ATCC 25923, 18 h; in short: as §1
[39] = system: Listeria innocua; assay: Antibacterial activity against Listeria innocua E044 after 18 hrs by agar dilution method; settings: E044, 18 h; in short: as §1
[40] = system: Enterococcus faecalis; assay: Antibacterial activity against Enterococcus faecalis CIP 103214 after 18 hrs by agar dilution method; settings: CIP 103214, 18 h; in short: as §1
[41] = system: Enterococcus casseliflavus; assay: Antibacterial activity against Enterococcus casseliflavus N487 after 18 hrs by agar dilution method; settings: N487, 18 h; in short: as §1
[42] = system: Listeria monocytogenes; assay: Antibacterial activity against Listeria monocytogenes N783 after 18 hrs by agar dilution method; settings: N783, 18 h; in short: as §1
[43] = system: Bacillus cereus; assay: Antibacterial activity against Bacillus cereus N258 after 18 hrs by agar dilution method; settings: N258, 18 h; in short: as §1
[44] = system: Staphylococcus epidermidis; assay: Antibacterial activity against Staphylococcus epidermidis CIP 53124 after 18 hrs by agar dilution method; settings: CIP 53124, 18 h; in short: as §1
[45] = system: Enterococcus faecium; assay: Antibacterial activity against Enterococcus faecium CIP 103014 after 18 hrs by agar dilution method; settings: CIP 103014, 18 h; in short: as §1
[46] = system: Enterococcus avium; assay: Antibacterial activity against Enterococcus avium CIP 104053 after 18 hrs by agar dilution method; settings: CIP 104053, 18 h; in short: as §1
[47] = system: Staphylococcus aureus; assay: Antibacterial activity against Staphylococcus aureus ATCC 9144 oxford after 18 hrs by agar dilution method; in short: as §1
[48] = system: Staphylococcus aureus; assay: Antibacterial activity against Staphylococcus aureus CIP 5710 after 18 hrs by agar dilution method; settings: CIP 5710, 18 h; in short: as §1
[49] = system: Enterococcus faecalis; assay: Antibacterial activity against Enterococcus faecalis N518 after 18 hrs by agar dilution method; settings: N518, 18 h; in short: as §1
[50] = system: Enterococcus faecium; assay: Antibacterial activity against Enterococcus faecium CIP 107387 after 18 hrs by agar dilution method; settings: CIP 107387, 18 h; in short: as §1

MIC [1]: 48 µM (≈ 16.1 µg/mL)
MIC [2]: 96 µM (≈ 32.1 µg/mL)
MIC [3]: 48 µM (≈ 16.1 µg/mL)
MIC [4]: 12 µM (≈ 4.01 µg/mL)
MIC [5]: 96 µM (≈ 32.1 µg/mL)
MIC [6]: 96 µM (≈ 32.1 µg/mL)
MIC [7]: 96 µM (≈ 32.1 µg/mL)
MIC [8]: 96 µM (≈ 32.1 µg/mL)
MIC [9]: > 96 µM
MIC [11]: > 96 µM
MIC [12]: 48 µM (≈ 16.1 µg/mL)
MIC [14]: > 96 µM
MIC [15]: 24 µM (≈ 8.03 µg/mL)
MIC [16]: 96 µM (≈ 32.1 µg/mL)
MIC [17]: 48 µM (≈ 16.1 µg/mL)
MIC [18]: 96 µM (≈ 32.1 µg/mL)
MIC [19]: 96 µM (≈ 32.1 µg/mL)
MIC [20]: 96 µM (≈ 32.1 µg/mL)
MIC [21]: 48 µM (≈ 16.1 µg/mL)
MIC [23]: > 96 µM
MIC [24]: 48 µM (≈ 16.1 µg/mL)
MIC [25]: 24 µM (≈ 8.03 µg/mL)
MIC [26]: 48 µM (≈ 16.1 µg/mL)
MIC [27]: > 96 µM
MIC [28]: 48 µM (≈ 16.1 µg/mL)
MIC [29]: 96 µM (≈ 32.1 µg/mL)
MIC [30]: 24 µM (≈ 8.03 µg/mL)
MIC [31]: > 96 µM
MIC [32]: 24 µM (≈ 8.03 µg/mL)
MIC [33]: 48 µM (≈ 16.1 µg/mL)
MIC [36]: > 96 µM
MIC [37]: 24 µM (≈ 8.03 µg/mL)
MIC [38]: 48 µM (≈ 16.1 µg/mL)
MIC [39]: > 96 µM
MIC [40]: > 96 µM
MIC [41]: > 96 µM
MIC [42]: 96 µM (≈ 32.1 µg/mL)
MIC [43]: 24 µM (≈ 8.03 µg/mL)
MIC [44]: 48 µM (≈ 16.1 µg/mL)
MIC [45]: > 96 µM
MIC [46]: 96 µM (≈ 32.1 µg/mL)
MIC [47]: 48 µM (≈ 16.1 µg/mL)
MIC [48]: 48 µM (≈ 16.1 µg/mL)
MIC [49]: > 96 µM
MIC [50]: > 96 µM
Compound: C=C1CC[C@H]2C(C)(C)CCC[C@]2(C)[C@H]1C[C@H](O)C1=CC(=O)OC1O (stereo not given in full)
inhibition of growth at 1 µM [10]: 1%
inhibition of growth at 10 µM [13]: 90%
inhibition of growth at 1 µM [22]: 19%
inhibition of growth at 10 µM [34]: 67%
MIC [35]: 24 µM (≈ 8.03 µg/mL)
